From ChEMBL document CHEMBL4052686, “Synthesis and antibacterial activity of 5-methylphenanthridium derivatives as FtsZ inhibitors” (2017)
≈ marks a conversion by molar mass, not a printed value. Calls of active or inactive are those of the source. The rule behind the calls is not given here.

Experiments:
Bacillus subtilis [1] = assay: Antibacterial activity against penicillin-susceptible Bacillus subtilis ATCC 9372 incubated for 24 hrs by tube-dilution method; format: functional; details: ATCC 9372, 24 h
How it was run: (§1)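 MIC by tube dilution per NCCLS; B. subtilis ATCC9372, E. coli ATCC25922, P. aeruginosa ATCC27853 and S. aureus ATCC25923 are penicillin-susceptible strains.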

Escherichia coli [2] = assay: Antibacterial activity against penicillin-susceptible Escherichia coli ATCC 25922 incubated for 24 hrs by tube-dilution method; format: functional; details: ATCC 25922, 24 h; how it was run: as §1
Pseudomonas aeruginosa [3] = assay: Antibacterial activity against penicillin-susceptible Pseudomonas aeruginosa ATCC 27853 incubated for 24 hrs by tube-dilution method; format: functional; details: ATCC 27853, 24 h; how it was run: as §1
Staphylococcus aureus [4] = assay: Antibacterial activity against penicillin-susceptible Staphylococcus aureus ATCC 25923 incubated for 24 hrs by tube-dilution method; format: functional; details: ATCC 25923, 24 h; how it was run: as §1
Staphylococcus aureus [5] = assay: Antibacterial activity against […] Staphylococcus aureus ATCC 29213 incubated for 24 hrs by tube-dilution method; format: functional; details: ATCC 29213, 24 h
How it was run: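 Broth tube-dilution MIC run as NCCLS recommends, against the […] S. aureus strain ATCC29213.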

Staphylococcus aureus [6] = assay: Antibacterial activity against penicillin-resistant Staphylococcus aureus clinical isolates incubated for 24 hrs by tube-dilution method; format: functional
[7] = system: Staphylococcus epidermidis; assay: Antibacterial activity against penicillin-resistant Staphylococcus epidermidis clinical isolates incubated for 24 hrs by tube-dilution method; format: functional
Streptococcus pyogenes [8] = assay: Antibacterial activity against penicillin-susceptible Streptococcus pyogenes clinical isolates incubated for 24 hrs by tube-dilution method; format: functional
Streptococcus pyogenes [9] = assay: Antibacterial activity against penicillin-resistant Streptococcus pyogenes clinical isolates incubated for 24 hrs by tube-dilution method; format: functional
Bacillus subtilis [10] = assay: Inhibition of FtsZ in penicillin-susceptible Bacillus subtilis ATCC 9372 assessed as lowest drug concentration causing inhibition of cell division incubated for 5 hrs by phase-contrast light microscopy
How it was run: (§2)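 Cell division inhibition judged from bacterial cell morphology under phase-contrast light microscopy, scored as lowest concentration altering division; penicillin-susceptible strains B. subtilis ATCC9372, E. coli ATCC25922, P. aeruginosa ATCC27853, S. aureus ATCC25923.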

Streptococcus pyogenes [11] = assay: Potency index, ratio of MIC for oxacillin sodium to MIC for test compound against penicillin-susceptible Streptococcus pyogenes clinical isolates incubated for 24 hrs by tube-dilution method; format: functional
Escherichia coli [12] = assay: Inhibition of FtsZ in penicillin-susceptible Escherichia coli ATCC 25922 assessed as lowest drug concentration causing inhibition of cell division incubated for 5 hrs by phase-contrast light microscopy; how it was run: as §2
Pseudomonas aeruginosa [13] = assay: Inhibition of FtsZ in penicillin-susceptible Pseudomonas aeruginosa ATCC 27853 assessed as lowest drug concentration causing inhibition of cell division incubated for 5 hrs by phase-contrast light microscopy; how it was run: as §2
Streptococcus pyogenes [14] = assay: Potency index, ratio of MIC for sanguinarine to MIC for test compound against penicillin-susceptible Streptococcus pyogenes clinical isolates incubated for 24 hrs by tube-dilution method; format: functional
Staphylococcus aureus [15] = assay: Inhibition of FtsZ in penicillin-susceptible Staphylococcus aureus ATCC 25923 assessed as lowest drug concentration causing inhibition of cell division incubated for 5 hrs by phase-contrast light microscopy; how it was run: as §2
Bacillus subtilis [16] = assay: Potency index, ratio of MIC for curcumin to MIC for test compound against penicillin-susceptible Bacillus subtilis ATCC 9372 incubated for 24 hrs by tube-dilution method; format: functional
Bacillus subtilis [17] = assay: Potency index, ratio of MIC for sanguinarine to MIC for test compound against penicillin-susceptible Bacillus subtilis ATCC 9372 incubated for 24 hrs by tube-dilution method; format: functional
Bacillus subtilis [18] = assay: Potency index, ratio of MIC for ciprofloxaxin to MIC for test compound against penicillin-susceptible Bacillus subtilis ATCC 9372 incubated for 24 hrs by tube-dilution method; format: functional
Bacillus subtilis [19] = assay: Potency index, ratio of MIC for oxacillin sodium to MIC for test compound against penicillin-susceptible Bacillus subtilis ATCC 9372 incubated for 24 hrs by tube-dilution method; format: functional
Sus scrofa = species: Sus scrofa; assay: Induction of porcine tubulin polymerisation at 2 times MIC for penicillin-resistant Staphylococcus aureus by fluorescence microscopy
How it was run: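 Polymerisation of mammalian tubulin measured with a commercial tubulin assay kit, read by fluorescence of the kit reporter, with paclitaxel as the positive control for enhanced polymerisation.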

Staphylococcus aureus [20] = assay: Inhibition of FtsZ in penicillin-susceptible Staphylococcus aureus ATCC 25923 assessed as inhibition of cell division at […] incubated for 5 hrs by phase-contrast light microscopy
Bacillus subtilis [21] = assay: Inhibition of FtsZ in penicillin-susceptible Bacillus subtilis ATCC 9372 assessed as inhibition of cell division at […] incubated for 5 hrs by phase-contrast light microscopy

Row | Structure (SMILES) | MIC (Bacillus subtilis [1]) | MIC (Escherichia coli [2]) | MIC (Pseudomonas aeruginosa [3]) | MIC (Staphylococcus aureus [4]) | MIC (Staphylococcus aureus [5]) | MIC (Staphylococcus aureus [6]) | MIC [7] | MIC (Streptococcus pyogenes [8]) | MIC (Streptococcus pyogenes [9]) | MIC (Bacillus subtilis [10]) | MIC (Escherichia coli [12]) | MIC (Pseudomonas aeruginosa [13]) | MIC (Staphylococcus aureus [15]) | Activity (Sus scrofa) | also measured
1 | Cc1onc(-c2ccccc2)c1C(=O)N[C@@H]1C(=O)N2[C@@H]1SC(C)(C)[C@@H]2C(=O)[O-].[Na+] | 8 µg/mL | 128 µg/mL | 128 µg/mL | 8 µg/mL | 128 µg/mL | > 128 µg/mL | 8 µg/mL | 1 µg/mL | 2 µg/mL | – | – | – | – | – | –
2 | Cc1cc(C)c2c(c1)c1ccccc1c[n+]2C.[Cl-] | 4 µg/mL | > 128 µg/mL | > 128 µg/mL | 64 µg/mL | 32 µg/mL | 4 µg/mL | 128 µg/mL | 4 µg/mL | 8 µg/mL | 2 µg/mL | > 128 µg/mL | 128 µg/mL | 64 µg/mL | inactive | Ratio (Streptococcus pyogenes [11]): 4; Ratio (Streptococcus pyogenes [14]): 2; Ratio (Bacillus subtilis [16]): 8; Ratio (Bacillus subtilis [17]): 2; Ratio (Bacillus subtilis [18]): 2; Ratio (Bacillus subtilis [19]): 2
3 | COc1cc(OC)c2c(c1)c1ccccc1c[n+]2C.[Cl-] | 4 µg/mL | > 128 µg/mL | > 128 µg/mL | 128 µg/mL | 32 µg/mL | 4 µg/mL | 64 µg/mL | 4 µg/mL | 8 µg/mL | 2 µg/mL | > 128 µg/mL | 128 µg/mL | 128 µg/mL | inactive | Ratio (Streptococcus pyogenes [11]): 4; Ratio (Streptococcus pyogenes [14]): 2; Ratio (Bacillus subtilis [16]): 8; Ratio (Bacillus subtilis [17]): 2; Ratio (Bacillus subtilis [18]): 2; Ratio (Bacillus subtilis [19]): 2
4 | CCCCc1ccc2c(c1)c1ccccc1c[n+]2C.[Cl-] | 4 µg/mL | > 128 µg/mL | > 128 µg/mL | 64 µg/mL | > 128 µg/mL | 8 µg/mL | > 128 µg/mL | 8 µg/mL | 8 µg/mL | 4 µg/mL | 128 µg/mL | > 128 µg/mL | 64 µg/mL | inactive | –
5 | C[n+]1cc2ccccc2c2cc(Cl)ccc21.[Cl-] | 16 µg/mL | 128 µg/mL | > 128 µg/mL | > 128 µg/mL | > 128 µg/mL | 32 µg/mL | > 128 µg/mL | 32 µg/mL | 32 µg/mL | 16 µg/mL | 128 µg/mL | > 128 µg/mL | > 128 µg/mL | inactive | –
6 | Cc1ccc2c(c1)c1ccccc1c[n+]2C.[Cl-] | 4 µg/mL | > 128 µg/mL | > 128 µg/mL | 64 µg/mL | 128 µg/mL | 4 µg/mL | 128 µg/mL | 4 µg/mL | 8 µg/mL | 4 µg/mL | > 128 µg/mL | > 128 µg/mL | 32 µg/mL | inactive | Ratio (Streptococcus pyogenes [11]): 4; Ratio (Streptococcus pyogenes [14]): 2; Ratio (Bacillus subtilis [16]): 8; Ratio (Bacillus subtilis [17]): 2; Ratio (Bacillus subtilis [18]): 2; Ratio (Bacillus subtilis [19]): 2
7 | COc1cccc2c3ccccc3c[n+](C)c12.[Cl-] | 8 µg/mL | > 128 µg/mL | > 128 µg/mL | > 128 µg/mL | > 128 µg/mL | 16 µg/mL | 128 µg/mL | 16 µg/mL | 16 µg/mL | 8 µg/mL | > 128 µg/mL | > 128 µg/mL | > 128 µg/mL | inactive | –
8 | Cc1cccc2c3ccccc3c[n+](C)c12.[Cl-] | 4 µg/mL | > 128 µg/mL | > 128 µg/mL | 128 µg/mL | > 128 µg/mL | 4 µg/mL | 128 µg/mL | 4 µg/mL | 8 µg/mL | 4 µg/mL | > 128 µg/mL | > 128 µg/mL | 128 µg/mL | inactive | Ratio (Streptococcus pyogenes [11]): 4; Ratio (Streptococcus pyogenes [14]): 2; Ratio (Bacillus subtilis [16]): 8; Ratio (Bacillus subtilis [17]): 2; Ratio (Bacillus subtilis [18]): 2; Ratio (Bacillus subtilis [19]): 2
9 | C[n+]1cc2ccccc2c2cc(F)ccc21.[Cl-] | 16 µg/mL | > 128 µg/mL | 128 µg/mL | > 128 µg/mL | > 128 µg/mL | 32 µg/mL | > 128 µg/mL | 32 µg/mL | 32 µg/mL | 16 µg/mL | > 128 µg/mL | 128 µg/mL | > 128 µg/mL | inactive | –
10 | COc1ccc2c(c1)c1ccccc1c[n+]2C.[Cl-] | 8 µg/mL | > 128 µg/mL | > 128 µg/mL | > 128 µg/mL | 128 µg/mL | 8 µg/mL | 64 µg/mL | 8 µg/mL | 16 µg/mL | 8 µg/mL | > 128 µg/mL | > 128 µg/mL | > 128 µg/mL | inactive | –
11 | C[n+]1cc2ccccc2c2cc(C(C)(C)C)ccc21.[Cl-] | 8 µg/mL | > 128 µg/mL | > 128 µg/mL | 64 µg/mL | > 128 µg/mL | 16 µg/mL | 128 µg/mL | 16 µg/mL | 16 µg/mL | 8 µg/mL | 128 µg/mL | > 128 µg/mL | 64 µg/mL | inactive | –
12 | C[n+]1cc2ccccc2c2ccccc21.[Cl-] | 16 µg/mL | > 128 µg/mL | 128 µg/mL | > 128 µg/mL | > 128 µg/mL | 32 µg/mL | > 128 µg/mL | 32 µg/mL | 32 µg/mL | 16 µg/mL | > 128 µg/mL | 128 µg/mL | > 128 µg/mL | inactive | –
13 | C[n+]1cc2ccccc2c2cc(C(F)(F)F)ccc21.[Cl-] | 128 µg/mL | > 128 µg/mL | > 128 µg/mL | 128 µg/mL | > 128 µg/mL | 128 µg/mL | 128 µg/mL | 128 µg/mL | 128 µg/mL | 64 µg/mL | > 128 µg/mL | > 128 µg/mL | 128 µg/mL | inactive | –
14 | C[n+]1cc2c3c(ccc2c2ccc4cc5c(cc4c21)OCO5)OCO3 | 8 µg/mL | > 128 µg/mL | > 128 µg/mL | 8 µg/mL | 8 µg/mL | 4 µg/mL | 64 µg/mL | 8 µg/mL | 8 µg/mL | 8 µg/mL | > 128 µg/mL | > 128 µg/mL | 8 µg/mL | – | –
15 | O=C(O)c1cn(C2CC2)c2cc(N3CCNCC3)c(F)cc2c1=O [CIPROFLOXACIN] | 8 µg/mL (≈ 24.1 µM) | – | – | 32 µg/mL (≈ 96.6 µM) | 4 µg/mL (≈ 12.1 µM) | – | – | – | – | – | – | – | – | – | –
16 | CSc1ccc2c(c1)c1ccccc1c[n+]2C.[Cl-] | 8 µg/mL | > 128 µg/mL | > 128 µg/mL | 128 µg/mL | > 128 µg/mL | 32 µg/mL | > 128 µg/mL | 32 µg/mL | 32 µg/mL | 8 µg/mL | 128 µg/mL | > 128 µg/mL | 128 µg/mL | inactive | –
17 | C[n+]1cc2ccccc2c2cccc(OC(F)(F)F)c21.[Cl-] | 4 µg/mL | > 128 µg/mL | > 128 µg/mL | 16 µg/mL | 64 µg/mL | 8 µg/mL | 32 µg/mL | 4 µg/mL | 8 µg/mL | 4 µg/mL | > 128 µg/mL | > 128 µg/mL | 16 µg/mL | inactive | Ratio (Streptococcus pyogenes [11]): 4; Ratio (Streptococcus pyogenes [14]): 2; inhibition (Staphylococcus aureus [20]): Active; inhibition (Bacillus subtilis [21]): Active; Ratio (Bacillus subtilis [16]): 8; Ratio (Bacillus subtilis [17]): 2; Ratio (Bacillus subtilis [18]): 2; Ratio (Bacillus subtilis [19]): 2
